Shown are actives, neighbours in structure and some others; about 2.5% of the full set was active somewhere.
UHRF1 MBD2 ctr – human UHRF1 methylated DNA binding inhibitors. UHRF1 binding to methylated oligo, TR-FRET. inhibition, % at 4.4 µM. 370,000 tested, 0.75% active. AID 687016; in the data active = inhibition above about 21%;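 note: UHRF1 SRA domain binding a hemimethylated CpG hairpin DNA probe; 0% = median of test compound wells and 100% = reference inhibitor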
MBD2 DNA inh – inhibitors of human MBD2 binding to methylated oligonucleotide | Q9UBB5 | TR-FRET | inhibition, % at 4.4 µM | 370,000 tested, 0.31% active | AID 686964; in the data active = inhibition above about 13%
Rin1-Abl PPI inh – human Rin1-Abl interaction inhibition; P00519+Q13671; TR-FRET Rin1/Abl binding, biochemical; inhibition, % at 7.35 µM; 360,000 tested, 0.4% active; AID 588664; in the data active = inhibition above about 5%, passing the limit was not always enough
Arrestin-AP2 inh – human beta-arrestin and AP2 interaction inhibition. inhibition, % at 10 µM. 340,000 tested, 0.31% active. AID 504490. FITC-arrestin peptide / GST-AP2 beads, flow cytometry; AP2 beta2 appendage carries R879A mutation;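 active = inhibition above a set limit, near 3 SD of compounds lacking own fluorescence, cut at about 54% in these data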;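 note: plate controls were DMSO wells for no effect and 5 µM unlabelled arrestin peptide for full effect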
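test system = AP2 appendage R879A on GSH beads | buffer or medium = PBS plus Tween 20 (0.05%) and BSA (0.1%) | incubation = 12 min plus 1 h, RT | detection = bead flow cytometry, FITC channel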
ABHD5-PLIN5 inh – ABHD5-PLIN5 protein interaction inhibition. Q00G26+Q8WTS1. Split G. princeps luciferase complementation, luminescence, 4 h. inhibition, % at 4 µM. 360,000 tested, 0.78% active. AID 602281;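 active = inhibition above the mean inhibition across every tested compound plus 3 SD, cut at about 22% in these data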;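 note: 0% = DMSO only wells and the 100% control is not disclosed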
B2AR ag – human beta-2 adrenergic receptor agonism by FAP | P07550 | Am2.2-beta2AR cells, FAP receptor internalization, flow cytometry | response, % (test concentration not listed) | 340,000 tested, 0.43% active | AID 504454;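 active = response above a set limit, near 3 SD of response in nonfluorescent compounds, cut at about 42% in these data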
Rin1 Abl conf – Rin1-Abl interaction inhibition confirmation. 1,300 tested, 49% active. inhibition, % at 7.35 µM. TR-FRET Rin1-Abl binding, purified proteins. shares compounds with Rin1-Abl PPI inh. AID 602124
GFP quench – quenches GFP fluorescence, counter-screen for Rin1-Abl inhibitors. shares compounds with Rin1-Abl PPI inh. inhibitors/quenchers counterscreen. inhibition, % at 6.75 µM. 1,300 tested, 8.5% active. AID 602125;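 note: ABL1-eGFP fusion protein alone without its partner RIN1-SBP; 0% = protein with vehicle and 100% = wells lacking protein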
GFP quench DR – quenches GFP in dose response, Rin1-Abl counter-screen; IC50, µM; shares compounds with Rin1-Abl PPI inh; 230 tested, under 10 active; GFP fluorescence interference/quenching counterscreen; call rule not given here;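 note: ABL1-eGFP fusion protein alone without its RIN1 binding partner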
Numbers without * were called inactive; x = no result shown. Cut-off read from the data, not from the text of the source, unless noted: active = inhibition above about 6.5%; inactive = the rest.

SMILES	UHRF1 MBD2 ctr	MBD2 DNA inh	Rin1-Abl PPI inh	Arrestin-AP2 inh	ABHD5-PLIN5 inh	B2AR ag	Rin1 Abl conf	GFP quench	others
C=CCCC(=O)N[C@H]1CC[C@@]23CCCN2C(=O)CCC[C@H]3[C@H]1C	-1	3	x	x	x	x	x	x
CCN(CC)c1ccc(S(=O)(=O)N2CCOCC2)cc1NC(=O)C1CC1	3	4	9.4*	26	5	2	-2	-1
C=CCNC(=O)/C(C#N)=C\c1cc(Cl)c(O)c(OCC)c1	1	-2	-1	15	-1	1	x	x
Cc1cc(C)cc(C(=O)OCCN(C)C2CN(Cc3cn(Cc4ccccc4C(F)(F)F)nn3)S(=O)(=O)C2)c1 (stereo not drawn)	12	8	x	x	x	x	x	x
Cc1ccnc(NC(=S)N2CC3CN(c4cccc(C(F)(F)F)c4)CC3C2)c1 (stereo not drawn)	0	0	x	x	x	x	x	x
CS(=O)(=O)OC12CCCN(C1)/C(=C/c1ccc(Cl)cc1)C2 (stereo not drawn)	-2	1	x	x	x	x	x	x
CN(CCOc1ccc(-c2ccn(S(=O)(=O)c3c(Cl)cccc3Cl)n2)cc1)c1ccccn1	0	0	1	5	1	-2	x	x
CCOc1nc(Nc2ccc(OC)cc2)nc(OCC)n1	10	3	9.2*	9	1	6	3	-1
CNc1nc(N)c([N+](=O)[O-])c(Nc2ccccc2)n1	0	-1	x	x	x	x	x	x
CCOc1ccccc1/C=N/NC(=O)c1cccc(S(=O)(=O)N(CC)CC)c1	-1	-7	-2	-11	-8	2	x	x
CCCCOC(=O)c1ccc(NC(=O)CN2C(=O)NC3(CCCCCC3)C2=O)cc1	-4	5	12*	-1	-10	5	10*	1
CCOC(=O)CSc1nc2cc(C(=O)N3CCC(C(N)=O)CC3)ccc2c(=O)n1-c1ccccc1	x	x	9.0*	37	6	2	1	-1
COc1ccc(Cl)cc1Nc1nc(NCCO)nc(N2CCCCC2)n1	-7	-4	1	7	-4	2	x	x
CC(=O)NCC1(c2ccccc2)CCN(CCCC(=O)c2ccc(F)cc2)CC1	1	-1	14*	x	-2	x	15*	-1
Cc1cnc(NC(=O)[C@H](C)N2C(=O)C3CCCCC3C2=O)s1 (stereo partly drawn)	1	3	2	11	10	11	x	x
Cc1cccc(Cn2cc(COC(=O)NCC(C)C)nn2)c1	-1	2	x	x	x	x	x	x
CC(C)(C)c1ccc(OCc2ccc(C(=O)N/N=C/c3ccc(O)c(O)c3)cc2)cc1	-2	1	8.2*	-5	-1	7	8.8*	2
CC1(C(=O)Nc2ccccc2)Cc2c(-c3cccc(C(N)=O)c3)ccnc2O1 (stereo not drawn)	-1	-6	14*	x	-5	x	15*	-1
COC(=O)[C@@]1(Cc2ccc(F)cc2)[C@H]2C(CC(=O)C(=O)N3CCCC3)C(=O)C[C@H]2CN1C(=O)c1ccccc1 (stereo partly drawn)	-3	-4	x	x	18	x	x	x
CC(C)[C@H](N)C(=O)N1CCC[C@@H]1C(=O)N1CCC2CCN(S(=O)(=O)c3ccccc3)CC21 (stereo partly drawn)	-8	-3	x	x	x	x	x	x
COc1cccc2c3cccc(OC)c3c3[nH]cnc3c12	5	0	33*	-19	-5	13	29*	0	GFP quench DR=>68
O=C(NCCc1ccc(Cl)cc1)c1ccc(NC2=NC3CS(=O)(=O)CC3S2)cc1 (stereo not drawn)	-2	-7	7.4*	21	4	0	8.1*	1
O=C(c1ccc2c(c1)OCO2)N1CCN(c2ncccn2)CC1	2	-2	5.3*	15	5	1	-1	-3
CC(=O)N1[C@@H](CO)[C@@H](c2ccc(-c3cccc(F)c3)cc2)[C@@H]1CNCC1CCC1	1	5	x	x	x	x	x	x
O=C(CCc1nc2ccccc2c(=O)[nH]1)Nc1ccc(N2CCCCC2)cc1	-4	-1	2	35	1	9	x	x
SMILES	UHRF1 MBD2 ctr	MBD2 DNA inh	Rin1-Abl PPI inh	Arrestin-AP2 inh	ABHD5-PLIN5 inh	B2AR ag	Rin1 Abl conf	GFP quench	others
Cc1ccc2nc(-c3ccc(NC(=O)CSc4nnc(-c5cccc(Cl)c5)n4Cc4ccco4)cc3)sc2c1	-2	3	x	x	x	x	x	x
Cc1ccc(S(=O)(=O)NN2C(=O)c3ccccc3NC2c2ccccc2F)cc1 (stereo not drawn)	1	-7	13*	7	5	0	-2	-5
O=C(CCN1C(=O)[C@@H]2Cc3ccccc3CN2C1=O)NCc1ccc(Cl)cc1	4	-2	29*	-5	13	-6	-1	0
CCOC(=O)c1ccc(NC(=O)N2CCN(c3ccccc3OC)CC2)cc1	10	2	9.4*	3	-3	-3	16*	0
Cc1cnc(NC(=O)C(C)N2CCN(C)CC2)s1 (stereo not drawn)	1	-2	6.7*	0	-12	-2	1	-1
COc1cc(/C=C(\C#N)C(N)=O)ccc1OS(=O)(=O)c1ccc(C)cc1	4	10	-4	11	0	6	x	x
Cc1cc(N2CCOc3ccccc32)nc2ccccc12	5	2	x	x	x	x	x	x
COC1=CC(=O)c2c(ccc3ncnc(N)c23)C1=O	6	-6	17*	10	55*	-29	31*	3	GFP quench DR=>67
Cc1ccc(NC(=O)c2cc3ccccc3oc2=N)cc1	2	-2	2	-8	1	4	x	x
N#C[C@@H]1N[C@H](CO)[C@@H]1c1ccccc1	3	5	x	x	x	x	x	x
C[C@@H]1CCCCCCCCC(=O)OCCN(C(=O)OC(C)(C)C)[C@H](C)CCCCCCCCC(=O)OCCN(C(=O)OC(C)(C)C)[C@H](C)CCCCCCCCC(=O)OCCN(C(=O)OC(C)(C)C)[C@H](C)CCCCCCCCC(=O)OCCN1C(=O)OC(C)(C)C	-3	1	-4	6	-5	-1	x	x
COc1cc(OC)cc(-c2oc(=O)c3cc(OC)c(OC)cc3c2C#CCCO)c1	2	4	29*	31	0	0	76*	-1
CCCc1nc2sc3ccccc3c(=O)c2c(=O)n1Cc1ccc(OC)cc1	4	1	-1	4	-4	-6	x	x
CCCCOc1ccc(C(=O)N2CCN(CC(=O)Nc3ccc(C)cc3)CC2)cc1OC	3	-3	8.6*	14	1	1	11*	-1
Cc1ccc(S(=O)(=O)C2(C(=O)NC3CCCCC3)CC2)cc1	4	0	16*	17	7	-1	0	1
O=C(C1CCCN(S(=O)(=O)c2ccc(Br)s2)C1)N1CCN(Cc2ccccc2)CC1 (stereo not drawn)	3	-3	x	x	x	x	x	x
CN(C)S(=O)(=O)c1cccc(NC(=S)N/N=C/c2ccc(O)c(O)c2O)c1	15	4	27*	33	-13	8	18*	10*
CC1C=CCC2C(=O)N(c3cccc(C(=O)NCc4ccccc4)c3)C(=O)C12 (stereo not drawn)	-1	-1	7.8*	1	1	5	-2	0

Bioassay records: PubChem, several laboratories
